# Reference: ChEMBL document CHEMBL1667754, “Synthesis and biological activity of pyrazolothienotetrahydroisoquinoline and [1,2,4]triazolo[3,4-a]thienotetrahydroisoquinoline derivatives” (2011)
# Assays:
# Candida albicans = test: Antifungal activity against Candida albicans at 200 ug/disc by disc diffusion assay
# Geotrichum candidum = test: Antifungal activity against Geotrichum candidum at 2% by disc diffusion assay
# Pseudomonas aeruginosa = test: Antibacterial activity against Pseudomonas aeruginosa at 200 ug/disc by disc diffusion assay
# Aspergillus niger = test: Antifungal activity against Aspergillus niger at 2% by disc diffusion assay
# Bacillus cereus = test: Antibacterial activity against Bacillus cereus at 200 ug/disc by disc diffusion assay
# Trichophyton rubrum = test: Antifungal activity against Trichophyton rubrum at 50 uL/well by well diffusion assay; format: functional
# Method in brief: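 Agar discs (10 mm) carrying spores and hyphae were shaken in sterile distilled water. 1 mL of the spore suspension was plated and mixed with 15 mL molten SDA, then left to set. Compounds were at 2% in DMSO, applied per Bauer's diffusion method. The read-out was the inhibition zone (mm).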
# Aspergillus flavus = test: Antifungal activity against Aspergillus flavus at 2% by disc diffusion assay
# Micrococcus luteus = test: Antibacterial activity against Micrococcus luteus at 50 uL/well by well diffusion assay; format: functional
# Method in brief: (§1)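 Bauer-type diffusion assay. Test compounds were at 2% in DMSO. The read-out was the diameter (mm) of the inhibition zone, with chloramphenicol as the reference agent.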
# Fusarium oxysporum = test: Antifungal activity against Fusarium oxysporum at 2% by disc diffusion assay
# Serratia marcescens = test: Antibacterial activity against Serratia marcescens at 200 ug/disc by disc diffusion assay
# Staphylococcus aureus = test: Antibacterial activity against Staphylococcus aureus at 200 ug/disc by disc diffusion assay
# [1] = tested on: Scopulariopsis brevicaulis; test: Antifungal activity against Scopulariopsis brevicaulis at 2% by disc diffusion assay
# Escherichia coli = test: Antibacterial activity against Escherichia coli at 50 uL/well by well diffusion assay; format: functional
# Method in brief: as §1
SMILES,diameter of the inhibition zone (DIZ) (Candida albicans) [mm],diameter of the inhibition zone (DIZ) (Geotrichum candidum) [mm],diameter of the inhibition zone (DIZ) (Pseudomonas aeruginosa) [mm],diameter of the inhibition zone (DIZ) (Aspergillus niger) [mm],diameter of the inhibition zone (DIZ) (Bacillus cereus) [mm],diameter of the inhibition zone (DIZ) (Trichophyton rubrum) [mm],diameter of the inhibition zone (DIZ) (Aspergillus flavus) [mm],diameter of the inhibition zone (DIZ) (Micrococcus luteus) [mm],diameter of the inhibition zone (DIZ) (Fusarium oxysporum) [mm],diameter of the inhibition zone (DIZ) (Serratia marcescens) [mm],diameter of the inhibition zone (DIZ) (Staphylococcus aureus) [mm],diameter of the inhibition zone (DIZ) [1] [mm],diameter of the inhibition zone (DIZ) (Escherichia coli) [mm]
NC(=O)c1sc2c(c1N)c1c(c3nncn32)CCCC1,0,0,0,0,10,0,0,0,0,0,8,0,0
CC(=O)CSc1c(C#N)c2c(c3nncn13)CCCC2,0,0,0,0,12,0,0,12,0,12,10,0,8
CC(=O)c1sc2c(c1N)c1c(c3nncn32)CCCC1,0,0,0,0,0,0,0,0,0,0,0,0,0
N#Cc1c2c(c3nncn3c1SCC(=O)c1ccccc1)CCCC2,11,8,0,16,14,0,20,14,11,0,0,10,10
Nc1c(C(=O)c2ccccc2)sc2c1c1c(c3nncn32)CCCC1,11,8,0,13,0,0,15,11,0,0,0,8,10
O=C(N[C@H](CO)[C@H](O)c1ccc([N+](=O)[O-])cc1)C(Cl)Cl [CHLORAMPHENICOL],–,–,17,–,30,–,–,18,–,40,20,–,34
Clc1ccccc1C(c1ccccc1)(c1ccccc1)n1ccnc1 [CLOTRIMAZOLE],27,26,–,25,–,40,26,–,25,–,–,27,–
